Values after ≈ are worked out from the molar mass of the structure shown.

Series [1] in a line: Intrinsic clearance in Sprague-Dawley rat liver microsomes assessed per mg protein at 0.1 uM by LC/MS/MS analysis. The format is ADME. As to conditions: read-out: […]. The essentials:
(§1)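 Male Sprague−Dawley rat liver microsomes (0.33 mg/mL protein) in 0.1 M Tris-HCl pH 7.4 with 5 mM MgCl₂ and 1 mM NADPH. Compound at a final 0.1 μM (0.01% DMSO, 0.005% BSA), incubated at 37 °C. Samples taken at 0, 7, 17, 30 and 60 min were quenched in methanol, and parent compound was measured by LC/MS/MS. t1/2 and Clint were then calculated.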
In general terms: Liver microsomes are vesicles of endoplasmic reticulum, rich in cytochrome P450 enzymes.

The nature of series [2]: Oral bioavailability in Sprague-Dawley rat at 10 mg/kg. In kind it is ADME, organism-based. As to conditions: in vivo. The essentials: (§2)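 Male Sprague−Dawley rats (200−250 g), seven per group, dosed orally at 10 mg/kg or intravenously at 3 or 5 mg/kg in 5% DMSO + 5% Tween 80 in 90% saline. Serial retrobulbar blood samples were quantified by LC-MS. Parameters were derived from mean plasma concentrations by noncompartmental analysis. For the disulfate salt, values are based on the active free base measured.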

Series [3] is described as follows: Tmax in Sprague-Dawley rat at 10 mg/kg, po. In kind it is ADME, organism-based. Also on record: dose 10 mg/kg, route oral. As to conditions: in vivo. The essentials:
as §2

The subject of series [4] is Candida albicans. The experiment in a line: Antimicrobial activity against Candida albicans SC5314 infected in ICR mouse assessed as mean survival days at 3.2 mg/kg, iv qd for 5 days starting 2 hrs post infection (reference value: 9.0 +/- 0.67 days). The format is functional.
Series [5] can be described thus: Cmax in Sprague-Dawley rat at 10 mg/kg, po. The settings on record: in vivo. Also on record: dose 10 mg/kg, route oral. In kind it is ADME, organism-based. The essentials: as §2
Series [6] is described as follows: Elimination half life in Sprague-Dawley rat liver microsomes at 0.1 uM by LC/MS/MS analysis. The format is ADME. As to conditions: read-out: beta t1/2. Summed up: as §1
Series [7] is described as follows: Half life in Sprague-Dawley rat at 10 mg/kg, po. The format is ADME, organism-based. Set-up: dose 10 mg/kg, route oral. The settings on record: in vivo. The essentials: as §2
The test system of series [8] is Candida albicans. The experiment in a line: Antimicrobial activity against Candida albicans SC5314 infected in ICR mouse assessed as mean survival days at 10 mg/kg, iv qd for 5 days starting 2 hrs post infection (reference value: 9.0 +/- 0.67 days). In kind it is functional.
Series [9] has as its system Candida albicans. As to the kind of experiment: Antimicrobial activity against Candida albicans SC5314 infected in ICR mouse assessed as mean survival days at 1 mg/kg, iv qd for 5 days starting 2 hrs post infection (reference value: 9.0 +/- 0.67 days). In kind it is functional.
Series [10] can be described thus: AUC (0 to infinity) in Sprague-Dawley rat at 10 mg/kg, po. As to conditions: plasma. The format is ADME, organism-based. Also on record: time infinity, dose 10 mg/kg, route oral. Summed up:
as §2

A short description of series [11]: AUC (0 to infinity) in Sprague-Dawley rat at 5 mg/kg, iv. Set-up: dose 5 mg/kg, route intravenous, time infinity. The format is ADME, organism-based. As to conditions: plasma. The essentials: as §2
For another series, the system named is Hepatocyte. As to the kind of experiment: Cytotoxicity against rat hepatocytes assessed as reduction in survival rate at 5 to 40 uM after 48 hrs by SRB assay. In kind it is cell-based. On the technique in general: In SRB staining, fixed cells bind dye roughly in proportion to their protein.
Series [12] can be described thus: Half life in Sprague-Dawley rat at 5 mg/kg, iv. Also on record: dose 5 mg/kg, route intravenous. The settings on record: in vivo. The format is ADME, organism-based. The essentials: as §2
The nature of series [13]: Clearance in Sprague-Dawley rat at 5 mg/kg, iv. Set-up: dose 5 mg/kg, route intravenous. The format is ADME, organism-based. The settings on record: in vivo. The essentials: as §2
Series [14] deals with Candida albicans. The experiment in a line: Antimicrobial activity against Candida albicans SC5314 infected in ICR mouse assessed as mean survival days at 0.32 mg/kg, iv qd for 5 days starting 2 hrs post infection (reference value: 9.0 +/- 0.67 days). In kind it is functional.
The target of series [15] is Voltage-gated inwardly rectifying potassium channel KCNH2 (Homo sapiens, UniProt Q12809). As to the kind of experiment: Inhibition of human ERG expressed in CHO cells by whole-cell patch clamp assay. In kind it is cell-based. (In general: In patch-clamp work, channel activity is measured electrically.)
Voltage-gated inwardly rectifying potassium channel KCNH2, sequence (Q12809 whole entry): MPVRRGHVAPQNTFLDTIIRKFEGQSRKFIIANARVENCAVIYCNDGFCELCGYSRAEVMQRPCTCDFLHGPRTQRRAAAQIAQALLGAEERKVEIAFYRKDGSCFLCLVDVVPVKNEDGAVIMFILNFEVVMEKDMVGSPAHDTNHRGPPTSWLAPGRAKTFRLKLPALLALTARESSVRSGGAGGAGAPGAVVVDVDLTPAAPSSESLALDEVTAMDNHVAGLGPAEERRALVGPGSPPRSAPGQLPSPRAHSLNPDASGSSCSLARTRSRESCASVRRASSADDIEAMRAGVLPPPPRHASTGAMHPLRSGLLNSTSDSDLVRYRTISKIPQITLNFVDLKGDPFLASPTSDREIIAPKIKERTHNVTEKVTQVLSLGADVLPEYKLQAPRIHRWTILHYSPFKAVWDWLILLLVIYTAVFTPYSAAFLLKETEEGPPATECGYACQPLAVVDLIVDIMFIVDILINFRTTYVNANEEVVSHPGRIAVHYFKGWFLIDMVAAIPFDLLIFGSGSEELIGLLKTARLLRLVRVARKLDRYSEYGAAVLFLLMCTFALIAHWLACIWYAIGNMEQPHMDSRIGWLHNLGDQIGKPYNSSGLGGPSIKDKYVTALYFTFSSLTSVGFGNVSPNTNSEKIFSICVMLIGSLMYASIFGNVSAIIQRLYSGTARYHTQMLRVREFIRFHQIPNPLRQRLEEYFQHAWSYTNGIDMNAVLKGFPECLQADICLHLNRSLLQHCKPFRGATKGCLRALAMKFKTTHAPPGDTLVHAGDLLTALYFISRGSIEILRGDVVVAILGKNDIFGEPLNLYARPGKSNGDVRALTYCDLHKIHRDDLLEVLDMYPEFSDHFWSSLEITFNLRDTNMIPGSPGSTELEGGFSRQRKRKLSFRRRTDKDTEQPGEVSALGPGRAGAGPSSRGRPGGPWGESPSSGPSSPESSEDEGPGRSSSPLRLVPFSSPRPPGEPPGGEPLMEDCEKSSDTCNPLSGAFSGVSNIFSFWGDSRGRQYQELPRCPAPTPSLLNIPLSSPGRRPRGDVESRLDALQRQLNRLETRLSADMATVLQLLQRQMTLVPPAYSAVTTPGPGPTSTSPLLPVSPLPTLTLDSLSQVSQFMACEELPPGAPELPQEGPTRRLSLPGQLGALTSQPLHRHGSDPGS
Series [16] has as its system Candida albicans. The experiment in a line: Antimicrobial activity against Candida albicans SC5314 after 24 hrs by serial dilution method. The format is functional. As to conditions: SC5314, 24 h. Summed up:
(§3)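 Broth serial dilution MIC in 96-well plates following NCCLS/CLSI methods. Compounds were dissolved in DMSO and serially diluted in growth medium, with incubation at 35 °C. […] C. parapsilosis 22019 served as the quality-control strain in each assay.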

Series [17] deals with Candida albicans. The experiment in a line: Antimicrobial activity against Candida albicans SC5314 infected in ICR mouse assessed as mean survival days at 0.5 mg/kg, po qd for 5 days starting 2 hrs post infection (reference value: 9.0 +/- 0.67 days). The format is functional. Summed up:
(§4)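 Reference arm of the systemic C. albicans SC5314 model: female ICR mice (18−22 g, n = 10) were infected iv with 0.2 mL of 5 × 10⁶ CFU/mL. Fluconazole was given orally in distilled water, qd for 5 days from 2 h post-infection. Mean survival days were scored over 30 days.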

The next series has as its system Cryptococcus neoformans. The experiment in a line: Antimicrobial activity against Cryptococcus neoformans 32609 after 72 hrs by serial dilution method. The format is functional. As to conditions: Cryptococcus neoformans, 32609, 72 h. The essentials: as §3
In series [18] the test system is Candida albicans. As to the kind of experiment: Antimicrobial activity against fluconazole-resistant Candida albicans J18 after 24 hrs by serial dilution method. In kind it is functional. As to conditions: J18, 24 h. Summed up:
(§5)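 Broth serial-dilution MIC in 96-well plates following NCCLS guidance. Compounds were dissolved in DMSO and serially diluted in growth medium. Clinical isolates came from a hospital collection. […] C. parapsilosis ATCC 22019 served as the quality-control strain in each assay.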

A further series has as its system Aspergillus fumigatus. As to the kind of experiment: Antimicrobial activity against Aspergillus fumigatus 7544 after 48 hrs by serial dilution method. In kind it is functional. The settings on record: Aspergillus fumigatus, 7544, 48 h. The essentials: as §3
Another series concerns Nakaseomyces glabratus. The experiment in a line: Antimicrobial activity against Candida glabrata 537 after 24 hrs by serial dilution method. As to conditions: Nakaseomyces glabratus, 537, 24 h. The format is functional. Summed up: as §3
Series [19] deals with Candida albicans. As to the kind of experiment: Antimicrobial activity against fluconazole-resistant Candida albicans 100 after 24 hrs by serial dilution method. The format is functional. As to conditions: Candida albicans, 100, 24 h. The essentials:
as §5

Series [20] has as its system Candida albicans. The experiment in a line: Antimicrobial activity against fluconazole-resistant Candida albicans J38 after 24 hrs by serial dilution method. In kind it is functional. As to conditions: J38, 24 h. The essentials: as §5
Series [21] relates to Candida albicans. As to the kind of experiment: Antimicrobial activity against Candida albicans Y0109 after 24 hrs by serial dilution method. The format is functional. The settings on record: Y0109, 24 h. Summed up:
as §3

In series [22] the test system is Candida albicans. As to the kind of experiment: Antimicrobial activity against fluconazole-resistant Candida albicans J28 after 24 hrs by serial dilution method. In kind it is functional. The settings on record: J28, 24 h. The essentials: as §5
In a further series the test system is Candida parapsilosis. As to the kind of experiment: Antimicrobial activity against Candida parapsilosis 22019 after 24 hrs by serial dilution method. The format is functional. As to conditions: Lodderomyces parapsilosis, 22019, 24 h. Summed up: as §3
In series [23] the test system is Candida albicans. As to the kind of experiment: Antimicrobial activity against fluconazole-resistant Candida albicans 103 infected in ICR mouse assessed as mean survival days at 0.5 mg/kg, po qd for 5 days starting 2 hrs post infection (reference value: 1.5 +/- 0.53 days). The format is functional.
The test system of series [24] is Candida albicans. The experiment in a line: Antimicrobial activity against fluconazole-resistant Candida albicans 103 after 24 hrs by serial dilution method. In kind it is functional. As to conditions: Candida albicans, 103, 24 h. Summed up: as §5
In series [25] the test system is Candida albicans. The experiment in a line: Antimicrobial activity against Candida albicans SC5314 infected in ICR mouse assessed as mean survival days at 0.5 mg/kg, po qd for 5 days starting 2 hrs post infection (reference value: 5.2 +/- 2.35 days starting 2 hrs post infection). In kind it is functional. Summed up:
as §4

What is called bioavailability is the share of a dose that reaches the circulation, judged against a reference dose that is usually intravenous. Lower therefore signals little systemic uptake. By Tmax is commonly meant the time at which the peak concentration occurs. As usually defined, the Cmax is the highest concentration seen after dosing. In general, AUC(0-inf) refers to the area under the concentration-time curve extrapolated to infinity. A lower AUC(0-inf) goes with less exposure. Broadly, the clearance is the volume of plasma or blood freed of the substance per unit of time. Read a high clearance as a high capacity for elimination. As to `C[C@@H](N1CCc2nc(-c3cncnc3)sc2C1)[C@](O)(Cn1cncn1)c1ccc(F)cc1F.O.O=S(=O)(O)O`, the microsomal CLint at 0.1 µM in [1] worked out at 65 µL/min/mg. The compound further came in with a bioavailability in series [2] of 5.8%. Moreover, the Tmax in [3] was 15 min. In addition, the Survival in the series on Candida albicans [4] worked out at 9.8 days; in the series with Candida albicans [8] it was 11.1 days; in the series with Candida albicans [9], 7.8 days; with Candida albicans [14], 8.8 days. Besides, the Cmax in series [5] is 164 ng/mL. Besides, the half-life at 0.1 µM in [6] worked out at 32.4 min. The half-life in series [7] was 27.6 min; in [12], 25.2 min. Besides, the AUC(0-inf) in [10] is 141 ng·h/mL; in [11], 1190 ng·h/mL. Also, the Activity entry with Hepatocyte was “Non-toxic”. The same compound showed a clearance in [13] of 72.5 mL/min/kg.

A word on the IC50: it is the concentration that inhibits the measured activity by half. A high value points to weaker potency. `CCC(C)n1ncn(-c2ccc(N3CCN(c4ccc(OCC5COC(Cn6cncn6)(c6ccc(Cl)cc6Cl)O5)cc4)CC3)cc2)c1=O` (racemic) [ITRACONAZOLE]: the IC50 in series [15] was > 40 µM.

In general, MIC refers to the lowest concentration that inhibits growth of the organism. Low readings indicate a more susceptible organism, high ones a less susceptible organism. Turning to `OC(Cn1cncn1)(Cn1cncn1)c1ccc(F)cc1F` [FLUCONAZOLE], the MIC in the series on Candida albicans [16] was 0.5 µg/mL (≈ 1.63 µM); with Cryptococcus neoformans it was 0.5 µg/mL (≈ 1.63 µM); in the series on Candida albicans [18] it was > 1020 µg/mL; against Aspergillus fumigatus it was > 64 µg/mL; against Nakaseomyces glabratus, 0.25 µg/mL (≈ 0.816 µM); in the series with Candida albicans [19] it was 512 µg/mL (≈ 1670 µM). Moreover, the MIC is > 4 µg/mL with Candida albicans [20]; 0.5 µg/mL (≈ 1.63 µM) against Candida albicans [21]; > 4 µg/mL in the series with Candida albicans [22]; 1 µg/mL (≈ 3.27 µM) against Candida parapsilosis; > 1020 µg/mL against Candida albicans [24]. Also, the Survival in the series with Candida albicans [17] worked out at 13.1 days; with Candida albicans [23], 2.3 days; with Candida albicans [25], 11.7 days.

(Values after ChEMBL document CHEMBL3259614, “Design, synthesis, and structure-activity relationship studies of novel fused heterocycles-linked triazoles with good activity and water solubility” (J Med Chem, 2014).)
